# ChEMBL document CHEMBL1275586, “Phenotypic susceptibility to bevirimat in isolates from HIV-1-infected patients without prior exposure to bevirimat” (Antimicrob Agents Chemother, 2010)
# Columns and labels:
# [1] = test system: Human immunodeficiency virus 1; test: Antiviral activity against Human immunodeficiency virus 1 isolate 7 harboring Gag-capsid I138L, I147L, S173A, V215L, I223V, T242N, G248A, N252A, I126T, T280V and E312D mutant gene and protease K20R, M36I, R41K, M46I, L63Q, I64V, P79S, V82F and L90M mutant gene infected in human MT-2 cells by XTT-assay relative to wild-type; format: functional, MT2
# Outline: (§1)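 Patient Gag-protease (SfoI-XmaI) fragments were ligated into the pXXLAI backbone, with colonies pooled to keep quasispecies. Virus came from 293T transfection, harvested at 2 days. MT-2 infection at 37°C used an input giving XTT signal-to-noise of 2.5–4.0 (≈MOI 0.001). Cells at ≈17,000/well with drug dilutions, 5 days, 37°C; XTT 1 h, A450–650. EC50 from % cell death; fold change vs wild-type LAI.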
# [2] = test system: Human immunodeficiency virus 1; test: Antiviral activity against Human immunodeficiency virus 1 isolate 36 harboring Gag-capsid I138L, A146P, S165N/S, E207D, V215L and E312D mutant gene and protease K14R/K, I15V, E35D, S37D, R57K/R and L63P mutant gene infected in human MT-2 cells by XTT-assay relative to wild-type; format: functional, MT2; outline: as §1
# [3] = test system: Human immunodeficiency virus 1; test: Antiviral activity against Human immunodeficiency virus 1 isolate 20 harboring Gag-capsid I138L, V215L, V218P, H219Q, M228I, E230D, G248T, T280A, E312D, A340G and G357S mutant gene and protease L10F, A22V, D30N, S37N, K45R, I54L, I62V, L63P, A71V, V77I, I84V, N88D and Q92K mutant gene infected in human MT-2 cells by XTT-assay relative to wild-type; format: functional, MT2; outline: as §1
# [4] = test system: Human immunodeficiency virus 1; test: Antiviral activity against Human immunodeficiency virus 1 isolate 37 harboring Gag-capsid V135I, I138P, V143I, Q182H, V215L/V, V218P/A, H219Q, I223V, E230D, N252S, T280A, R286K, K302R and G357S mutant gene and protease S37D, R41K, L63P and I93L mutant gene infected in human MT-2 cells by XTT-assay relative to wild-type; format: functional, MT2; outline: as §1
# [5] = test system: Human immunodeficiency virus 1; test: Antiviral activity against Human immunodeficiency virus 1 isolate 30 harboring Gag-capsid I138L, V215L, R286K and Q311A mutant gene and protease I13V, E35D, S37N and L63P mutant gene infected in human MT-2 cells by XTT-assay relative to wild-type; format: functional, MT2; outline: as §1
# [6] = test system: Human immunodeficiency virus 1; test: Antiviral activity against Human immunodeficiency virus 1 isolate 25 harboring Gag-capsid I138M, S173A, V215L, N252S, I256T, S310T/S, A340G and E345D mutant gene and protease L10F, V11I, I13V, K20I, V32I, L33F, E34Q, E35D, M36I, S37N, K43T, M46I, F53Y, I54L, Q61N, I62V, L63T, I64V, A71L, T74S, L76V, I84V, L90M and I93L mutant gene infected in human MT-2 cells by XTT-assay relative to wild-type; format: functional, MT2; outline: as §1
# [7] = test system: Human immunodeficiency virus 1; test: Antiviral activity against Human immunodeficiency virus 1 isolate 27 harboring Gag-capsid I138L, S173T/S, V215L, L268M, R275K/R, T280V, S310T, E319D and G357S and protease L10I, I15V, L19V, V32I, L33F, M46I, I54V, K55R, R57K, L63P, C67F, H69Q, A71V, G73C/G, V82A, L90M and Q92K mutant gene and deletion at A341 in Gag- capsid infected in human MT-2 cells by XTT-assay relative to wild-type; format: functional, MT2; outline: as §1
# [8] = test system: Human immunodeficiency virus 1; test: Antiviral activity against Human immunodeficiency virus 1 isolate 6 harboring Gag-capsid I138L and V215L mutant gene and protease L10I, S37N, M46L, G48V, R57K, L63P, I66F, A71V, V82T and I84V mutant gene infected in human MT-2 cells by XTT-assay relative to wild-type; format: functional, MT2; outline: as §1
# [9] = test system: Human immunodeficiency virus 1; test: Antiviral activity against Human immunodeficiency virus 1 isolate 24 harboring Gag-capsid I138L, V159I, V215L, I223A, T239S, N252S, T280V, R286K, S310T and V362I mutant gene and protease L10V, I13V, I15V, K20R, D30N, V32I, L33F, E35D, M36I, S37N, K43T, M46I, I47V, F53L, I54L, I62V, L63P, I66F, A71V, T74S, V82A, N88D, L89V, L90M and I93V mutant gene infected in human MT-2 cells by XTT-assay …; format: functional, MT2
# [10] = test system: Human immunodeficiency virus 1; test: Antiviral activity against Human immunodeficiency virus 1 isolate 12 harboring Gag-capsid I138L E207D, V215L, V218P, H219Q, M228I, G248T, T280S, E312D, A340G, G357S and V362I mutant gene and protease S37N, I62V/I, L63P, I64L and V82I mutant gene infected in human MT-2 cells by XTT-assay relative to wild-type; format: functional, MT2; outline: as §1
# [11] = test system: Human immunodeficiency virus 1; test: Antiviral activity against Human immunodeficiency virus 1 isolate 2 harboring Gag-capsid A146P, S173A, V215L, H219P, E230D, N252S, R264K, L268M and A340G mutant gene and protease L10I, I15V, K20R, M36I, S37N, M46I, L63P, T80A, V82A, N83H, I84V, I85T and L90M mutant gene infected in human MT-2 cells by XTT-assay relative to wild-type; format: functional, MT2; outline: as §1
# [12] = test system: Human immunodeficiency virus 1; test: Antiviral activity against antiretroviral-pretreated PI-resistant Human immunodeficiency virus 1 isolate 29 harboring Gag-SP-1 T375A mutant gene infected in human MT-2 cells by XTT assay relative to wild-type; format: functional, MT2
# Outline: (§2)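 Patient-derived Gag fragments were pooled as bacterial colonies to keep quasispecies diversity and ligated into the pXXLAI (HIV-1 LAI) backbone. Virus was made by transfecting 293T cells and harvesting supernatant 2 days later. MT-2 cells were infected at 37°C with an inoculum titrated to give an XTT signal-to-noise of 2.5–4.0. Cells were plated into drug dilutions, incubated 5 days at 37°C, and read by XTT absorbance (450−650 nm). EC50 was taken from percent cell death and expressed as fold change versus wild-type LAI.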
# [13] = test system: Human immunodeficiency virus 1; test: Antiviral activity against antiretroviral-pretreated PI-resistant Human immunodeficiency virus 1 isolate 7 infected in human MT-2 cells by XTT assay relative to wild-type; format: functional, MT2; outline: as §2
# [14] = test system: Human immunodeficiency virus 1; test: Antiviral activity against antiretroviral-pretreated PI-resistant Human immunodeficiency virus 1 isolate 26 harboring Gag-SP1 N372S, S373P and T375N mutant gene infected in human MT-2 cells by XTT assay relative to wild-type; format: functional, MT2; outline: as §2
# [15] = test system: Human immunodeficiency virus 1; test: Antiviral activity against antiretroviral-pretreated PI-resistant Human immunodeficiency virus 1 isolate 5 harboring Gag-SP1 Q369H and T375N mutant gene infected in human MT-2 cells by XTT assay relative to wild-type; format: functional, MT2; outline: as §2
# [16] = test system: Human immunodeficiency virus 1; test: Antiviral activity against Human immunodeficiency virus 1 isolate 33 harboring Gag-SP1 S368G, V370M and S373T mutant gene infected in human MT-2 cells by XTT assay relative to wild-type; format: functional, MT2; outline: as §1
# [17] = test system: Human immunodeficiency virus 1; test: Antiviral activity against Human immunodeficiency virus 1 isolate 34 harboring Gag-capsid G357S mutant gene and Gag-SP1 V370A, N372T, S373P and T375A mutant gene infected in human MT-2 cells by XTT assay relative to wild-type; format: functional, MT2; outline: as §1
# [18] = test system: Human immunodeficiency virus 1; test: Antiviral activity against Human immunodeficiency virus 1 isolate 35 harboring Gag-capsid G357S mutant gene and Gag-SP1 V370A, T371Q, N372S, T375N and I376M mutant gene infected in human MT-2 cells by XTT assay relative to wild-type; format: functional, MT2; outline: as §1
# [19] = test system: Human immunodeficiency virus 1; test: Antiviral activity against Human immunodeficiency virus 1 isolate 4 harboring Gag-capsid A146P, V159I, V215L, I223G/V, P255A, E312D and G357S mutant gene and protease L10R, S37N, M46L, I62V, L63P, A71V, V82T, L90M and I93L mutant gene infected in human MT-2 cells by XTT-assay relative to wild-type; format: functional, MT2; outline: as §1
# [20] = test system: Human immunodeficiency virus 1; test: Antiviral activity against Human immunodeficiency virus 1 isolate 1 harboring Gag-SP-1 S368, V370 and deletion at T371 in Gag-SP-1 mutant infected in human MT-2 cells by XTT-assay relative to wild-type; format: functional, MT2; outline: as §1
# [21] = test system: Human immunodeficiency virus 1; test: Antiviral activity against Human immunodeficiency virus 1 isolate 8 harboring Gag-SP1 V362I mutant infected in human MT-2 cells by XTT-assay relative to wild-type; format: functional, MT2; outline: as §1
# [22] = test system: Human immunodeficiency virus 1; test: Antiviral activity against antiretroviral-pretreated PI-resistant Human immunodeficiency virus 1 isolate 27 harboring infected in human MT-2 cells by XTT assay relative to wild-type
SMILES,fold change (FC) [1],fold change (FC) [2],fold change (FC) [3],fold change (FC) [4],fold change (FC) [5],fold change (FC) [6],fold change (FC) [7],fold change (FC) [8],fold change (FC) [9],fold change (FC) [10],fold change (FC) [11],further results
Cc1cccc(C)c1OCC(=O)N[C@@H](Cc1ccccc1)[C@@H](O)C[C@H](Cc1ccccc1)NC(=O)[C@H](C(C)C)N1CCCNC1=O [LOPINAVIR],4.1,1.1,13.3,0.8,0.7,58.9,29.2,3.4,69,1.1,15.5,
C=C(C)[C@@H]1CC[C@]2(C(=O)O)CC[C@]3(C)[C@H](CC[C@@H]4[C@@]5(C)CC[C@H](OC(=O)CC(C)(C)C(=O)O)C(C)(C)[C@@H]5CC[C@]43C)[C@@H]12 [BEVIRIMAT],,,,,,,,,,,,fold change (FC) [12]: >100; fold change (FC) [13]: 1; fold change (FC) [14]: 1.3; fold change (FC) [15]: 2.2; fold change (FC) [16]: >100; fold change (FC) [17]: >100; fold change (FC) [18]: >100; fold change (FC) [19]: >100; fold change (FC) [20]: 0.6; fold change (FC) [21]: >100; fold change (FC) [22]: 36
COC(=O)N[C@H](C(=O)N[C@@H](Cc1ccccc1)[C@@H](O)CN(Cc1ccc(-c2ccccn2)cc1)NC(=O)[C@@H](NC(=O)OC)C(C)(C)C)C(C)(C)C [ATAZANAVIR],1,1.3,51.9,0.9,0.9,184,52.1,29.2,590,1.2,10.7,
